In assay [1] the test system is RAW264.7. The assay is described as follows: Inhibition of LPS and IFNgamma-induced nitric oxide production in mouse RAW264.7 cells incubated for 16 hrs by Griess assay. It is filed as functional, cell-based. The gist of the method:
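RAW 264.7 macrophages stimulated with LPS plus IFN-γ to induce iNOS. Compounds dissolved in DMSO and diluted in PBS. Nitrite in supernatants measured by Griess assay against a sodium nitrite standard curve after 16 h. Activity expressed relative to LPS/IFN-γ/0.1% DMSO control; L-NMMA as positive control. Eight concentrations, at least three independent experiments, each in duplicate.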

Assay [2] concerns the target T1, Peroxisome proliferator-activated receptor gamma (Homo sapiens) (UniProt P37231).
T1 sequence (whole entry): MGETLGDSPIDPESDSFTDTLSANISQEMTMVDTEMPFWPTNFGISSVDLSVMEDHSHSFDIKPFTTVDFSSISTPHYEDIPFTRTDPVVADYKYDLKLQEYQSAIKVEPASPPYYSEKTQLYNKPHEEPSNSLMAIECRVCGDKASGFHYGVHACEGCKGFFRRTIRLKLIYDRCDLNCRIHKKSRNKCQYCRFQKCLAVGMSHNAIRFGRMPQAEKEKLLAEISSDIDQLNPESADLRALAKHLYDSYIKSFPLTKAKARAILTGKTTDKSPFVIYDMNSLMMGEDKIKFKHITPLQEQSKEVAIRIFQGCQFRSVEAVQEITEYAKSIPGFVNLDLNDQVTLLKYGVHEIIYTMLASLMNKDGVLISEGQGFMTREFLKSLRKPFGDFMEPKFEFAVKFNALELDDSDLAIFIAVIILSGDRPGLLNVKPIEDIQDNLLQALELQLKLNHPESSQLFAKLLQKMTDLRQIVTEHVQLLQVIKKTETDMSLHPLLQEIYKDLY
Briefly: Agonist activity at human PPARgamma expressed in HEK293 cells assessed as induction of receptor activation at 10 uM incubated for 18 hrs by luciferase reporter gene assay relative to untreated control. It is filed as cell-based. The gist of the method: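 HEK-293 cells in DMEM with 10% FBS, transfected by calcium phosphate with human PPARγ1 plasmid, tk-PPREx3-luc reporter and pEGFP-N1. After 6 h, replated in phenol-red-free DMEM with charcoal-stripped FBS. Treated 18 h; DMSO ≤0.1% as solvent control. Firefly luciferase luminescence normalized to EGFP fluorescence per well.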
(In general: Reporter assays use an easily measured gene product as a stand-in for the process of interest.)

Data on ten compounds can be found in ChEMBL document CHEMBL3351676, “Polyyne hybrid compounds from Notopterygium incisum with peroxisome proliferator-activated receptor gamma agonistic effects” (J Nat Prod, 2014).

The source made the active and inactive calls. The rule behind the calls is not given here.

Consider `C=C[C@@H](O)C#CC#C[C@H](/C=C\CCCCCCC)O[C@]1(C)CCC[C@]2(C)CC[C@@H](C(C)(C)O)C[C@H]21`, for which the inhibition entry in assay [1] is “inactive”.

Turning to `C=C[C@H](C#CC#C[C@@H](O)/C=C\CCCCCCC)O[C@]1(C)CC[C@@H](O)[C@]2(C)CC[C@H](C(C)C)[C@H](O)[C@H]21`, in assay [2], the result was inactive. The inhibition entry in assay [1] was “inactive”.

For `C=C[C@@H](O)C#CC#C[C@H](/C=C\CCCCCCC)O[C@]1(C)CC[C@@H](C(C)C)[C@@H](O)[C@@H]2[C@@](C)(O)CC[C@]21O`, the outcome in assay [2] was inactive. For the same compound, the inhibition entry in assay [1] is “inactive”.

For the compound `C=C[C@H](C#CC#C[C@@H](O)/C=C\CCCCCCC)O[C@]1(C)CC[C@@H](O)[C@]2(C)CC[C@@H](C(C)C)[C@@H](O)[C@H]21`, in assay [1], the inhibition entry is “inactive”.

Consider `C=C[C@@H](O)C#CC#C[C@H](/C=C\CCCCCCC)O[C@]1(C)CC[C@@H](O)[C@]2(C)CC[C@@H](C(C)C)[C@@H](O)[C@H]21`, for which, in assay [2], the outcome was inactive. The inhibition result in assay [1] was “inactive”.

With `C=C[C@H]1OCc2cc3cc(OC)c(O)cc3c(C#C[C@@H](O)/C=C\CCCCCCC)c21`, the inhibition result in assay [1] was “inactive”.

As to `C=C[C@@H](O)C#Cc1c2c(cc3cc(OC)c(O)cc13)CO[C@H]2/C=C\CCCCCCC`, the result in assay [2] was inactive. The inhibition entry in assay [1] was “inactive”.

For `C=C[C@H](C#CC#C[C@@H](O)/C=C\CCCCCCC)O[C@]1(C)CCC[C@]2(C)CC[C@@H](C(C)(C)O)C[C@H]21`, the inhibition result in assay [1] is “inactive”.

Turning to `C=C[C@H](C#CC#C[C@@H](O)/C=C\CCCCCCC)O[C@]1(C)CC[C@@H](C(C)C)[C@@H](O)[C@@H]2[C@@](C)(O)CC[C@]21O`, in assay [2], the result was inactive. The inhibition entry in assay [1] is “inactive”.

Consider `C=C[C@@H](O)C#CC#C[C@H](/C=C\CCCCCCC)O[C@]1(C)CC[C@@H](O)[C@]2(C)CC[C@H](C(C)C)[C@H](O)[C@H]21`, for which the result in assay [2] was inactive. In assay [1], the inhibition result was “inactive”.
